Data reported in ChEMBL document CHEMBL1129082, “Approaches to short-acting neuromuscular blocking agents: nonsymmetrical bis-tetrahydroisoquinolinium mono- and diesters” (1996).

Legend:
Felis catus [1] = experiment: Vagal response in anesthetized cats; '+++ ' means significant inhibition at doses that produce neuromuscular blockade; assay type: functional, organism-based
Outline: (§1)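 Anesthetized cats given supplemental iv α-chloralose as needed, tracheally cannulated and ventilated with room air (20 mL/kg, 20 strokes/min), core temperature held at 37–38 °C. Right vagus crushed distal to the nodose ganglia and stimulated for 10 s every 5 min (20 Hz, 0.5 ms, 10–15 V supramaximal). Femoral arterial pressure recorded; heart rate taken from the ECG.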

Felis catus [2] = experiment: Blockade duration is the time from injection to 95% control in anesthetized cats; Range is 12-13 min; assay type: functional
Felis catus [3] = experiment: Effective dose for anesthetized cats; Range is 0.3-0.4 mg/Kg; assay type: functional
Felis catus [4] = experiment: Vagal response in anesthetized cats; '++ ' means significant inhibition at ED95 or slightly higher doses; assay type: functional, organism-based
Outline: (§2)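 Chloralose-anesthetized, ventilated cats kept at 37-38 °C. Nerve stimulated for 10 s every 5 min at 20 Hz, 0.5 ms, supramaximal 10-15 V. Heart rate from the ECG and arterial pressure via a femoral cannula used as the vagal read-out.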

Felis catus [5] = experiment: Blockade duration is the time from injection to 95% control in anesthetized cats; assay type: functional
Outline: (§3)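 Cats kept under chloralose anesthesia, with supplemental iv doses as needed. Trachea cannulated and ventilated with room air at 20 mL/kg and 20 strokes/min. Arterial pressure taken from a right femoral artery cannula, and heart rate from the ECG. Core temperature held at 37-38 °C by radiant heat.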

Felis catus [6] = experiment: Vagal response in anesthetized cats; assay type: functional; outline: as §2
Felis catus [7] = experiment: Effective dose for anesthetized cats; assay type: functional; outline: as §3
Felis catus [8] = experiment: Neuromuscular blocking property by neostigmine reversal in anesthetized cats at dose of 0.55 mg/Kg; Not recorded; assay type: functional, organism-based
Felis catus [9] = experiment: Vagal response in anesthetized cats; '++++' means significant inhibition in the absence of neuromuscular blockade; assay type: functional, organism-based; outline: as §1
Felis catus [10] = experiment: Effective dose for anesthetized cats; Range is 4-7 mg/Kg; assay type: functional
Felis catus [11] = experiment: Vagal response in anesthetized cats; '++++ ' means significant inhibition in the absence of neuromuscular blockade; assay type: functional, organism-based; outline: as §2
Felis catus [12] = experiment: Blockade duration is the time from injection to 95% control in anesthetized cats; Range is 7-8 min; assay type: functional; outline: as §3
Felis catus [13] = experiment: Effective dose for anesthetized cats; Range is 0.7-0.8 mg/Kg; assay type: functional; outline: as §3
Felis catus [14] = experiment: Effective dose for anesthetized cats; Range is 0.3-0.5 mg/Kg; assay type: functional; outline: as §3
Felis catus [15] = experiment: Blockade duration is the time from injection to 95% control in anesthetized cats; Range is 8-9 min; assay type: functional; outline: as §3
Felis catus [16] = experiment: Effective dose for anesthetized cats; Range is 0.5-0.7 mg/Kg; assay type: functional; outline: as §3
Felis catus [17] = experiment: Blockade duration is the time from injection to 95% control in anesthetized cats; Range is 8-12 min; assay type: functional; outline: as §3
Felis catus [18] = experiment: Effective dose for anesthetized cats; Range is 0.12-0.20 mg/Kg; assay type: functional; outline: as §3

COc1ccc(C[C@@H]2c3cc(OC)c(OC)cc3CC[N+]2(C)CCCCCCCCCOC(=O)CC[N+]2(C)CCC34c5c6ccc(OC)c5OC3[C@@H](OC)C=CC4[C@H]2C6)cc1OC.[I-].[I-] (some centres not stated)
Vagal response (Felis catus [1]): significant inhibition at doses that produce neuromuscular blockade | Blockade duration (Felis catus [2]): 13 min | ED95 (Felis catus [3]): 0.3 mg/kg

COc1ccc(C[C@@H]2c3cc(OC)c(OC)cc3CC[N+]2(C)CCCCCCCCCCCOC(=O)CC[N+]2(C)CCc3cc(OC)c(OC)c(OC)c3C2)cc1OC.[I-].[I-] (some centres not stated)
Vagal response (Felis catus [4]): significant inhibition at ED95 or slightly higher doses | Blockade duration (Felis catus [5]): 8 min | ED95 (Felis catus [3]): 0.3 mg/kg

COc1ccc(C[C@@H]2c3cc(OC)c(OC)cc3CC[N+]2(C)CCCCCCCCCOC(=O)CC[N+]2(C)CCc3cc(OC)c(OC)cc3[C@H]2Cc2ccc(OC)c(OC)c2)cc1OC.[I-].[I-] (some centres not stated)
Vagal response (Felis catus [6]): 0 | Blockade duration (Felis catus [5]): 15 min | ED95 (Felis catus [7]): 0.1 mg/kg | Neostigmine reversal (Felis catus [8]): Not recorded

C=CC[N+]1(CCCCCCCCCOC(=O)CC[N+]2(C)CCC34c5c6ccc(OC)c5OC3[C@@H](OC)C=CC4[C@H]2C6)CCc2cc(OC)c(OC)cc2[C@H]1Cc1ccc(OC)c(OC)c1.[Br-].[Br-] (some centres not stated)
Vagal response (Felis catus [9]): significant inhibition in the absence of neuromuscular blockade | Blockade duration (Felis catus [5]): 3 min | ED95 (Felis catus [10]): 4 mg/kg

C=CC[N+]1(CCC(=O)OCCCCCCCCC[N+]2(CC=C)CCc3cc(OC)c(OC)cc3[C@H]2Cc2ccc(OC)c(OC)c2)CCc2c(cc(OC)c(OC)c2OC)C1.[Br-].[Br-] (some centres not stated)
Vagal response (Felis catus [11]): significant inhibition in the absence of neuromuscular blockade | Blockade duration (Felis catus [12]): 8 min | ED95 (Felis catus [13]): 0.7 mg/kg

COc1ccc(C[C@@H]2c3cc(OC)c(OC)cc3CC[N+]2(C)CCCCOC(=O)CCCCOC(=O)CC[N+]2(C)CCc3cc(OC)c(OC)c(OC)c3C2)cc1OC.[I-].[I-] (some centres not stated)
Vagal response (Felis catus [1]): significant inhibition at doses that produce neuromuscular blockade | Blockade duration (Felis catus [5]): 8 min | ED95 (Felis catus [7]): 0.5 mg/kg

COc1cc2c(c(OC)c1OC)C[N+](C)(CCC(=O)OCCCCCCOC(=O)CC[N+]1(C)CCc3cc(OC)c(OC)c(OC)c3C1)CC2.[I-].[I-] (configuration not stated)
Vagal response (Felis catus [4]): significant inhibition at ED95 or slightly higher doses | Blockade duration (Felis catus [5]): 8 min | ED95 (Felis catus [14]): 0.3 mg/kg

COc1ccc(C[C@@H]2c3cc(OC)c(OC)cc3CC[N+]2(C)CCCCCCCCCCCOC(=O)CC[N+]2(C)CCc3c(cc(OC)c(OC)c3OC)C2)cc1OC.[I-].[I-] (some centres not stated)
Vagal response (Felis catus [4]): significant inhibition at ED95 or slightly higher doses | Blockade duration (Felis catus [15]): 9 min | ED95 (Felis catus [16]): 0.5 mg/kg

COc1ccc(C[C@@H]2c3cc(OC)c(OC)cc3CC[N+]2(C)CCCCCCCCCOC(=O)CC[N+]2(C)CCc3c(cc(OC)c(OC)c3OC)C2)cc1OC.[I-].[I-] (some centres not stated)
Vagal response (Felis catus [4]): significant inhibition at ED95 or slightly higher doses | Blockade duration (Felis catus [5]): 10 min | ED95 (Felis catus [7]): 0.26 mg/kg

COc1ccc(C[C@@H]2c3cc(OC)c(OC)cc3CC[N+]2(C)CCC(=O)OCCCCCOC(=O)CC[N+]2(C)CCc3cc(OC)c(OC)cc3[C@H]2Cc2ccc(OC)c(OC)c2)cc1OC.O=S(=O)([O-])c1ccccc1.O=S(=O)([O-])c1ccccc1 (some centres not stated)
Vagal response (Felis catus [6]): 0 | Blockade duration (Felis catus [5]): 14.6 min | ED95 (Felis catus [7]): 0.16 mg/kg

COc1ccc(C[C@@H]2c3cc(OC)c(OC)cc3CC[N+]2(C)CCCCCCCCCCCOC(=O)CC[N+]2(C)CCc3cc(OC)c(OC)cc3C2)cc1OC.[I-].[I-] (some centres not stated)
Vagal response (Felis catus [4]): significant inhibition at ED95 or slightly higher doses | Blockade duration (Felis catus [12]): 8 min | ED95 (Felis catus [7]): 0.3 mg/kg

COc1ccc(C[C@@H]2c3cc(OC)c(OC)cc3CC[N+]2(C)CCC(=O)OCCCCCCOC(=O)CC[N+]2(C)CCc3c(cc(OC)c(OC)c3OC)C2)cc1OC.[I-].[I-] (some centres not stated)
Vagal response (Felis catus [6]): 0 | Blockade duration (Felis catus [17]): 12 min | ED95 (Felis catus [18]): 0.12 mg/kg
